# Publication PMC3162318 (Journal of biomolecular screening, 2011)
# Tests used:
# Format in all cases: binding
# [1] = target: T1, TRβ-SRC2-2 interaction (hTRβ LBD, SRC2-2 Texas Red peptide) (Homo sapiens, UniProt P10828); test: TRβ-SRC2-2 fluorescence polarization qHTS; settings: six concentrations up to 92 μM; FP inhibition
# T1 sequence (P10828 209-461): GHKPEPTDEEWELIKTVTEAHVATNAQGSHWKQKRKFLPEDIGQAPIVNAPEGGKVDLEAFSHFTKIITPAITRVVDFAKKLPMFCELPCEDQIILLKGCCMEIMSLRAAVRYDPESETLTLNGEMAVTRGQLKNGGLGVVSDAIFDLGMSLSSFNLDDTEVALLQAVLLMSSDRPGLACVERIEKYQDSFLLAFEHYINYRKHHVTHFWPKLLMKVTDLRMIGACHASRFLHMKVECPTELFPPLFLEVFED
# [2] = target: T1, TRβ-SRC2-2 interaction (hTRβ LBD, SRC2-2 Texas Red peptide); settings: confirmation, independent samples, Texas Red fluoroprobe
# How it was run: (§1)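 Talon-purified TRβ (eluted with T3), 0.6 uM, with 20 nM SRC2-2 peptide carrying an N-terminal Texas Red or fluorescein label, in pH 7.4 Tris buffer with 1 µM T3 and 4% DMSO. Test compound was given as 10 three-fold dilutions, top 130 µM, then incubated 3 h at ambient temperature. Polarization was read at 555/632 nm (Texas Red) or 480/535 nm (fluorescein). mP was normalized to DMSO wells with and without TRβ, and concentration-response curves were fitted.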
# [3] = target: T2, TRβ-SRC2-2 interaction (hTRβ LBD, SRC2-2 fluorescein peptide) (Homo sapiens, UniProt P10828); settings: confirmation, independent samples, fluorescein fluoroprobe
# T2 sequence (P10828 209-461): T1 sequence (P10828 209-461)
# How it was run: as §1
SMILES,activity in the qHTS (active/inactive) [1],IC50 [2],IC50 [3]
CS(=O)(=O)c1ccc(C(=O)OCC(=O)NC2CCS(=O)(=O)C2)cc1[N+](=O)[O-] (stereo not shown) [MLS000336487-01],inactive,–,–
CS(=O)(=O)c1ccc(C(=O)OCC(=O)NC23CC4CC(CC(C4)C2)C3)cc1[N+](=O)[O-] [MLS000389544-01],active,–,–
CC(=O)c1cccc(NC(=O)COC(=O)c2ccc(S(C)(=O)=O)c([N+](=O)[O-])c2)c1 [MLS000517219-01],inactive,–,–
COc1cc(C(=O)OCC(=O)NC(=O)C2CCCCC2)ccc1OC(F)F [MLS000517502-01],loss of the activity,–,–
CS(=O)(=O)c1ccc(C(=O)OCC(=O)NC(=O)C2CCCCC2)cc1[N+](=O)[O-] [MLS000517530-01],active,–,–
O=C(COC(=O)c1ccncc1)NC(=O)C1CCCCC1 [MLS000565662-01],loss of the activity,–,–
O=C(COC(=O)c1ccc(Cl)cc1O)NC(=O)C1CCCCC1 [MLS000776485-01],loss of the activity,–,–
CS(=O)(=O)c1ccc(C(=O)OCc2nnc(-c3ccc(Cl)cc3)o2)cc1[N+](=O)[O-] [MLS001003284-01],inactive,–,–
CC(CCc1ccccc1)NC(=O)COC(=O)c1ccc(S(C)(=O)=O)c([N+](=O)[O-])c1 (stereo not shown) [MLS001003365-01],active,–,–
CS(=O)(=O)c1ccc(C(=O)OCc2nnc(-c3ccccc3)o2)cc1[N+](=O)[O-] [MLS001010708-01],inactive,–,–
Cc1ccccc1NC(=O)COC(=O)c1ccc(S(C)(=O)=O)c([N+](=O)[O-])c1 [MLS001017631-01],inactive,–,–
CN1CC[C@@]2(C)c3cc(O)ccc3N(C)[C@H]2O1 [geneseroline],–,> 30 µM,> 30 µM
